{"data": "Assay results gathered from unrelated publications", "BRAF V600E": "Serine/threonine-protein kinase B-raf (BRAF, Homo sapiens, UniProt P15056, V600E)", "BRAF": "Serine/threonine-protein kinase B-raf (BRAF, Homo sapiens, UniProt P15056)", "note": "Lines come from different studies, so protocols differ."}
{"Compound": "Cc1cnn2ncc(-c3ccnc(N(C)C)n3)c2c1", "target": "BRAF V600E", "observed": "binding", "concentration": "1 µM", "endpoint": "remaining binding", "value": "91%"}
{"Compound": "CC(C)(C)c1nc(-c2cccc(NS(=O)(=O)c3c(F)cccc3F)c2F)c(-c2ccnc(N)n2)s1", "target": "BRAF V600E", "observed": "enzyme activity", "action": "inhibitor", "method": "ATP luminescence", "concentration": "1 µM", "endpoint": "inhibition", "value": "81%"}
{"Compound": "Cc1nc(N2CC[C@@H](O)C2)ncc1-c1cc(C(F)(F)F)cc2[nH]ncc12", "target": "BRAF", "observed": "cell-free assay", "method": "competition with immobilised ligand", "concentration": "1 µM", "endpoint": "remaining binding", "value": "73%"}
{"Compound": "c1nc2c(Nc3ccc4c(c3)OCCO4)nc(Nc3ccc4c(c3)OCCO4)nc2[nH]1", "target": "BRAF", "observed": "enzyme activity", "action": "inhibitor", "concentration": "10 µM", "endpoint": "activity vs control", "value": "92%"}
{"Compound": "N#CCCc1ccc2c(c1)-c1[nH]c3ccc([N+](=O)[O-])cc3c1CC(=O)N2", "target": "BRAF", "observed": "cell-free assay", "concentration": "0.5 µM", "endpoint": "remaining signal", "value": "99.3%"}
{"Compound": "O=C(Nc1cnn(-c2csc(C(=O)NC3COC3)c2)c1)Nc1ccccc1Cl", "target": "BRAF", "observed": "enzyme activity", "action": "inhibitor", "concentration": "5 µM", "endpoint": "remaining activity", "value": "93.3%"}
{"Compound": "Cc1cc(NC(=O)c2cccc3cc(-c4cccc5[nH]nc(N)c45)ccc23)ccc1F", "target": "BRAF V600E", "observed": "enzyme activity", "action": "inhibitor", "concentration": "0.1 µM", "endpoint": "activity vs control", "value": "100%"}
{"Compound": "CC(C)(C)c1nc(-c2cccc(NS(=O)(=O)c3c(F)cccc3F)c2F)c(-c2ccnc(N)n2)s1", "target": "BRAF", "observed": "enzyme activity", "action": "inhibitor", "method": "radiometric", "concentration": "1 µM", "endpoint": "activity vs control", "value": "5%"}
{"Compound": "COc1cc2nccc(Oc3ccc(NC(=O)Nc4ccc(F)cc4F)c(F)c3)c2cc1OC", "target": "BRAF", "observed": "thermal stability", "method": "DSF", "concentration": "10 µM", "endpoint": "ΔTm", "value": "> 10 °C"}
{"Compound": "NC(=S)NN=C(CS(=O)(=O)c1ccccc1)c1ccc(F)cc1", "target": "BRAF V600E", "observed": "enzyme activity", "action": "inhibitor", "method": "ATP luminescence", "concentration": "0.1 µM", "endpoint": "inhibition", "value": "51%"}
{"Compound": "CC(C)(C)c1nc2c(s1)c1nc(N)ncc1c1ccc(NS(=O)(=O)c3c(F)cccc3F)c(F)c12", "target": "BRAF V600E", "observed": "enzyme activity", "action": "inhibitor", "method": "radiometric", "concentration": "1 µM", "endpoint": "remaining activity", "value": "27%"}
{"Compound": "CNC(=O)Nc1ccc2c(c1)[C@@]1(CC2)OC(=O)N(CC(=O)N(Cc2ccc(F)cc2)[C@@H](C)C(F)(F)F)C1=O", "target": "BRAF V600E", "observed": "cell-free assay", "method": "competition with immobilised ligand", "concentration": "1 µM", "endpoint": "remaining binding", "value": "96%"}
{"Compound": "Nc1ncnc2occ(-c3ccc(NC(=O)Nc4cc(C(F)(F)F)ccc4F)cc3)c12", "target": "BRAF", "observed": "cell-free assay", "concentration": "20 µM", "endpoint": "remaining signal", "value": "0.8%"}
{"Compound": "Cc1ccc(C(CS(=O)(=O)c2ccccc2)=NNc2nc(C)c(N=Nc3ccccc3)s2)cc1", "target": "BRAF V600E", "observed": "enzyme activity", "action": "inhibitor", "method": "ATP luminescence", "concentration": "1 µM", "endpoint": "inhibition", "value": "63%"}
{"Compound": "Cc1ccc(NC(=O)c2ccc(CN3CCN(C)CC3)cc2)cc1Nc1nc(-c2cccnc2)cs1", "target": "BRAF", "observed": "cell-free assay", "concentration": "0.5 µM", "endpoint": "remaining signal", "value": "92.3%"}
{"Compound": "O=C(Nc1cnn(-c2csc(C(=O)NC3COC3)c2)c1)Nc1c(F)cccc1Cl", "target": "BRAF", "observed": "enzyme activity", "action": "inhibitor", "concentration": "5 µM", "endpoint": "remaining activity", "value": "99.9%"}
{"Compound": "COc1ccc(-c2csc(NN=C(CS(=O)(=O)c3ccccc3)c3ccc(F)cc3)n2)cc1", "target": "BRAF V600E", "observed": "enzyme activity", "action": "inhibitor", "method": "ATP luminescence", "concentration": "10 nM", "endpoint": "inhibition", "value": "25%"}
{"Compound": "O=C1NC(c2ccccn2)Sc2ccccc21 (centres unmarked)", "target": "BRAF V600E", "observed": "cell-free assay", "method": "competition with immobilised ligand", "concentration": "1 µM", "endpoint": "remaining binding", "value": "94%"}
{"Compound": "Cc1ccc(C(CS(=O)(=O)c2ccccc2)=NNc2nc(-c3ccc(OCCCCOc4ccc(-c5csc(NN=C(CS(=O)(=O)c6ccccc6)c6ccc(C)cc6)n5)cc4)cc3)cs2)cc1", "target": "BRAF V600E", "observed": "enzyme activity", "action": "inhibitor", "method": "ATP luminescence", "concentration": "10 nM", "endpoint": "inhibition", "value": "32%"}
{"Compound": "O=C(NS(=O)(=O)c1ccc(NCC2CCOCC2)c([N+](=O)[O-])c1)c1ccc(N2CCN(Cc3ccc(C(F)(F)F)cc3-c3ccc(Cl)cc3)CC2)cc1Oc1cnc2[nH]ccc2c1", "target": "BRAF V600E", "observed": "cell-free assay", "method": "competition with immobilised ligand", "concentration": "1 µM", "endpoint": "remaining binding", "value": "83%"}
{"Compound": "N[C@@H]1CCN(c2nccc(-c3cnn4ncccc34)n2)C1", "target": "BRAF V600E", "observed": "binding", "concentration": "1 µM", "endpoint": "remaining binding", "value": "97%"}
{"Compound": "CCCCN(CCCC)C(=O)CN1C[C@H](c2cc(OC)c3c(c2)OCO3)[C@@H](C(=O)O)[C@@H]1CC(C)(C)CCC", "target": "BRAF V600E", "observed": "cell-free assay", "method": "competition with immobilised ligand", "concentration": "1 µM", "endpoint": "remaining binding", "value": "89.1%"}
{"Compound": "Cc1ccc(C(=O)NCc2ccsc2)cc1C#Cc1cn(C(C)C)c2ncnc(N)c12", "target": "BRAF V600E", "observed": "enzyme activity", "action": "inhibitor", "concentration": "1 µM", "endpoint": "activity vs control", "value": "9%"}
{"Compound": "O=C(Nc1cccnn1)N1CCC(=Cc2cccc(Oc3ccc(C(F)(F)F)cn3)c2)CC1", "target": "BRAF V600E", "observed": "cell-free assay", "method": "competition with immobilised ligand", "concentration": "1 µM", "endpoint": "remaining binding", "value": "100%"}
{"Compound": "Cc1ccc(C(=O)Nc2ccc(CN3CCN(C)CC3)c(C(F)(F)F)c2)cc1C#Cc1cnc2cccnn12", "target": "BRAF V600E", "observed": "cell-free assay", "concentration": "23.5 nM", "endpoint": "remaining signal", "value": "4.5%"}
{"Compound": "Cn1nc(C(=O)NCc2ccc(C(=O)O)cc2)cc1-c1ccc2[nH]ccc2c1", "target": "BRAF", "observed": "cell-free assay", "method": "competition with immobilised ligand", "concentration": "0.1 µM", "endpoint": "remaining binding", "value": "74%"}
{"Compound": "Cc1ccc(C(CS(=O)(=O)c2ccccc2)=NNC2=NC(=O)C(=NNc3ccc(Cl)cc3)S2)cc1", "target": "BRAF V600E", "observed": "enzyme activity", "action": "inhibitor", "method": "ATP luminescence", "concentration": "0.1 µM", "endpoint": "inhibition", "value": "46%"}
{"Compound": "Cc1nc(C2CCN(C(=O)c3ccc(OC(F)(F)F)cc3N)CC2)c2ncc(N3CCN(C)CC3)cc2n1", "target": "BRAF", "observed": "cell-free assay", "method": "competition with immobilised ligand", "concentration": "1 µM", "endpoint": "remaining binding", "value": "100%"}
{"Compound": "COc1cc(Nc2c(C#N)cnc3cc(OCCCN4CCN(C)CC4)c(OC)cc23)c(Cl)cc1Cl", "target": "BRAF", "observed": "cell-free assay", "concentration": "0.5 µM", "endpoint": "remaining signal", "value": "91.7%"}
